Only some compounds are listed: those with a hit (about 1.7% of all), similar ones and a draw of the others.
IDE cell inh: cellular human IDE inhibition. inhibition, % at 5.59 µM. P14735. actives 0.41% (n = 320,000). HEK cells, FAbetaB cleavage, fluorescence polarization;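 active = percent inhibition above the average of all tested compounds plus 3 SD, set per screening campaign, cut at about 16% in these data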;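 also: IDE supplied by intact live HEK cells; FP after avidin binding of uncleaved biotin substrate so inhibition keeps polarization high; 0% = DMSO wells and 100% = 60 µM reference IDE inhibitor Ii1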
Target sequence (P14735 whole entry, looked up): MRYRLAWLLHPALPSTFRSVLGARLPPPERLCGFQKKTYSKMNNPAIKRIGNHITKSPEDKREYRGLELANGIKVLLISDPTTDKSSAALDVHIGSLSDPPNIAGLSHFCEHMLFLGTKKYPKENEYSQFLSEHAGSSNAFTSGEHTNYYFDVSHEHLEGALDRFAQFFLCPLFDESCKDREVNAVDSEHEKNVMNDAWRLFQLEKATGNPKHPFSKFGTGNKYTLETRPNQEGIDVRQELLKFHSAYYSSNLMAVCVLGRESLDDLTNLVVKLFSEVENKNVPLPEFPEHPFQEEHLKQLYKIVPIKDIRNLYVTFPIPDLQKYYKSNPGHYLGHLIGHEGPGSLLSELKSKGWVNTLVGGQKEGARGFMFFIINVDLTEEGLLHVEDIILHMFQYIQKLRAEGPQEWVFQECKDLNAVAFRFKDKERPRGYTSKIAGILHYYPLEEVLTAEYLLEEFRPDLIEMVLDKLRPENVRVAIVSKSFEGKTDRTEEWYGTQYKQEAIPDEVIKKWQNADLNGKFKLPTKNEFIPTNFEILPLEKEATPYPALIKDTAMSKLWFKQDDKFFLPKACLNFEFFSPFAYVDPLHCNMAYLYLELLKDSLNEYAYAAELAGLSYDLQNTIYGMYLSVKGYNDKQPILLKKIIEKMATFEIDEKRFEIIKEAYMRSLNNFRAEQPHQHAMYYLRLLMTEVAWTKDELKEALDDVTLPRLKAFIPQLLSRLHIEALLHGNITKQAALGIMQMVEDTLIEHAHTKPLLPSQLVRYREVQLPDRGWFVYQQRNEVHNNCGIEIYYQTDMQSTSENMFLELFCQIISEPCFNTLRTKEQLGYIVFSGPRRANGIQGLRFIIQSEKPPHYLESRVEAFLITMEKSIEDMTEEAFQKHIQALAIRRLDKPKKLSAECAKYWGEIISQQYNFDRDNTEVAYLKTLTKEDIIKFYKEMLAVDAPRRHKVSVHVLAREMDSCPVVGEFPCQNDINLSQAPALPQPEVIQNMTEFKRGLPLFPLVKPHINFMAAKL
Rpn11 inh: inhibitors of human proteasome Rpn11 | O00487 | human 26S proteasome, Ub4-pepOG fluorescence polarization; 20S core pre-blocked with epoxomicin | inhibition, % at 20 µM | actives 0.59% (n = 360,000) | AID 588493;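 active = inhibition at 20 µM, scaled to each plate's controls, above about 33%, limit read from the data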
IDE act: activators of human insulin-degrading enzyme in cells; P14735; HEK cells, FAbeta-B cleavage, fluorescence polarization; 0% vehicle, 100% cell-free pure enzyme wells; activation, % at 5.96 µM; actives 0.073% (n = 340,000);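 active = activation above the mean of all tested compounds plus 3 SD, set per screening campaign, cut at about 17% in these data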
TPT1 inh: C. albicans TPT1 enzyme inhibition | recombinant caTPT1, FP RNA substrate dephosphorylation | inhibition, % at 5 µM | actives 0.81% (n = 300,000) | AID 1962;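 active = inhibition above the mean of all tested compounds plus 3 SD, set per screening campaign, cut at about 24% in these data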;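 also: plate controls were DMSO alone for no effect and ferristatin control at 100 nM for full effect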
CSN inh: CSN deneddylation inhibition. Q92905. Purified CSN, SCF-Nedd8-OG deneddylation, fluorescence polarization. inhibition, % at 12.5 µM. actives 0.38% (n = 360,000). AID 651999;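 active = pattern-corrected inhibition above about 35%, with an unprinted fluorescence ratio check between 0.5 and 1.5, limit read from the data, passing the limit was not always enough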;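 also: 0% = enzyme with substrate and 100% = substrate without enzyme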
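Schedule: reaction 90 min, room temperature / Assay system: HEK293T-derived human Csn5 enzyme / Input: Csn5 at 0.24 nM final / Measure: inhibition of Csn5 cleavage, % / Control set: substrate-only high control, full reaction low control / Technique: fluorescence polarization of the substrate / Buffer or medium: Tris/NaCl/DTT buffer, pH 7.5 / Reagent: SCFSkp2-Nedd8OG substrate at 10 nM final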
HNF4A DNA FP: change in binding of human HNF4 alpha to DNA; HNF4a-FITC DNA binding, fluorescence polarization, 1 h; AID 1224865; activity change, % at 10 µM; actives 0.3% (n = 360,000); in the data active = activity change above about 30%, passing the limit was not always enough
IDE inh confirm: confirmation of human insulin-degrading enzyme inhibitors in cells | actives 51% (n = 1,200) | HEK cells, FAbetaB cleavage, fluorescence polarization | shares compounds with IDE cell inh | AID 435028 | inhibition, % at 5.59 µM;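 active = mean inhibition across triplicate wells above the cutoff set by the earlier primary insulin-degrading enzyme screen, cut at about 16% in these data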;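 also: 0% = DMSO wells and 100% = 60 µM reference IDE inhibitor Ii1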
HEK293 tox: HEK cell cytotoxicity, counter-screen for IDE inhibitors; actives 28% (n = 1,200); shares compounds with IDE cell inh; inhibition, % at 5.59 µM; HEK293 cytotoxicity, ATP luminescence; in the data active = inhibition above about 22%;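 also: 0% = vehicle wells and 100% = reference cytotoxic drug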
Rpn11 inh conf: Rpn11 inhibition confirmation, single concentration. shares compounds with Rpn11 inh. purified human 26S proteasome, Ub4-pepOG fluorescence polarization; proteasome pretreated with epoxomicin. inhibition, % at 20 µM. actives 29% (n = 1,900)
MMP-2 counter-1: blocks human MMP-2, flagging nonselective RPN11 hits; shares compounds with Rpn11 inh; recombinant MMP-2, FRET peptide cleavage fluorescence; inhibition, % at 20 µM; actives 4% (n = 1,900); AID 602330;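 also: human MMP-2 activated beforehand with APMA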
Thrombin FP: thrombin (bovine) inhibition counter-screen | shares compounds with Rpn11 inh | bovine thrombin cleavage of Ub4-pepOG, fluorescence polarization | inhibition, % at 20 µM | AID 602333 | actives 13% (n = 1,900);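 active = mean inhibition at least 40% at 20 µM, or signal 3 deviations below plate average, so some actives read negative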;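 also: plate controls were thrombin with DMSO for no effect and buffer wells lacking thrombin for full effect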
CSN5 deneddyl: validation of inhibitors of human CSN-mediated cullin deneddylation; Csn5 deneddylation of SCF-Nedd8OG, fluorescence polarization, 90 min; inhibition, % at 16.6 µM; shares compounds with CSN inh; actives 62% (n = 540); in the data active = inhibition above about 50%;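 also: 0% = DMSO with enzyme and 100% = no enzyme wells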
MMP-2 counter-2: blocks human MMP-2 in a CSN deneddylation counter-screen; shares compounds with CSN inh; recombinant MMP-2, FRET substrate fluorescence, 60 min; inhibition, % at 16.6 µM; actives 33% (n = 540);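 active = corrected plate-normalized z-score of 5 or more, or -5 or less, or inhibition of 15% or more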;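 also: plate controls were DMSO wells with enzyme for no effect and buffer wells lacking MMP-2 for full effect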
Thrombin counter: thrombin (bovine) inhibition, counter-screen for CSN hits; bovine thrombin cleavage of Ub4-pepOG, fluorescence polarization; shares compounds with CSN inh; inhibition, % at 16.6 µM; actives 49% (n = 540); AID 720656;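 active = inhibition at or above a set limit, with a fluorescence interference ratio between 0.5 and a set maximum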
HNF4A confirm: change in binding of human HNF4 alpha to DNA, retest. AID 1224897. actives 99% (n = 210). HNF4A-FITC DNA binding, fluorescence polarization, 1 h. shares compounds with HNF4A DNA FP. activity change, % at 12.5 µM; call rule not given here
* = called active by the depositor; . = no result given; + = active, no number. Rule as the data show it, unless noted: active = inhibition above about 40%; inactive = the rest.

SMILES | IDE cell inh | Rpn11 inh | IDE act | TPT1 inh | CSN inh | HNF4A DNA FP | Rpn11 inh conf | MMP-2 counter-1 | Thrombin FP | others
CCC/C(C#Cc1ccc(N(C)C)cc1)=C1/c2ccccc2C(=O)N1c1ccccc1 | 22* | . | -8 | . | 53* | 95 | . | . | . | IDE inh confirm=16;HEK293 tox=26*;CSN5 deneddyl=+;MMP-2 counter-2=-59*;Thrombin counter=-74
CC(C)S(=O)(=O)C1=NSC2=NC(=O)/C(=C\c3ccc(-c4ccccc4)o3)C(=N)N21 | 7 | 51* | 3 | 12 | 11 | 25 | 36 | 14 | 20
CC(C)Cc1ccc(C(C)CC2=CCC(CN(C)C)C2=O)cc1 (stereo not given) | . | 3 | 4 | . | 5 | 0 | . | . | .
O=[N+]([O-])c1ccc(N=Cc2sc3ccccc3c2O)cc1 | 17* | 62* | 1 | 51* | 33 | 5 | -5 | -63 | -9 | IDE inh confirm=14;HEK293 tox=11
Cc1ccc(S(=O)(=O)/N=C2/NC(=O)/C(=C/c3cc([N+](=O)[O-])ccc3O)S2)cc1 | 58* | . | -45 | 64* | 55* | 25 | . | . | . | IDE inh confirm=80*;HEK293 tox=5;CSN5 deneddyl=53*;MMP-2 counter-2=-44*;Thrombin counter=31*
O=C(NCc1cccc(C(F)(F)F)c1)c1c[nH]c(=O)s1 | . | -22 | . | . | 1 | -3 | . | . | .
O=C(O)CN1C(=O)/C(=C\c2ccc(OC(=O)c3ccco3)cc2)SC1=S | 35* | 122* | -53 | 21 | 54* | 73* | 96* | 0 | 68* | IDE inh confirm=160*;HEK293 tox=6;CSN5 deneddyl=82*;MMP-2 counter-2=11;Thrombin counter=68*
Cc1c2ccncc2cc2c1[nH]c1ccccc12 | . | 27 | -6 | . | 11 | 9 | . | . | .
CC1=NN(c2ccccc2)C(=O)C1/C=C1\NC(=S)NC1=O (stereo not given) | -5 | 45* | -1 | 2 | 34 | -10 | 84* | 19 | 24
COC(=O)c1cc2c(=O)c3ccccc3oc2nc1/C=C/N(C)C | . | 44* | -126 | . | 77* | 110 | 30 | -39 | 10 | CSN5 deneddyl=95*;MMP-2 counter-2=-2;Thrombin counter=28*
Clc1ccc2[nH]c3c(NCC4CCCO4)ncnc3c2c1 (stereo not given) | 38* | . | . | 0 | . | . | . | . | . | IDE inh confirm=17*;HEK293 tox=34*
COc1cc(OC)c(/C=C2\SC(=O)N(CC(=O)Nc3ccccc3F)C2=O)c(OC)c1 | -7 | 2 | 2 | -3 | 1 | 3 | . | . | .
CCc1nc2ccc(C(=O)Nc3cccc(OCC(=O)N(C)C)c3)cn2c1N(CC)CCOC | . | 1 | . | . | 3 | 0 | . | . | .
CCNc1nc(Cl)nc(NCc2ccccc2)n1 | 12 | 68* | 3 | -1 | 0 | -4 | -22 | -30 | -22
Nc1c(C(=O)N/N=C/c2ccc(Cl)cc2)cnn1-c1ccccc1 | 18* | -2 | -3 | 1 | 119* | 2 | . | . | . | IDE inh confirm=2;HEK293 tox=9
O=[N+]([O-])c1ccc(O)c(/C=N/NC2=NS(=O)(=O)c3ccccc32)c1 | 2 | 49* | -4 | 3 | 8 | 15 | 90* | 22 | 30
O=C(Cn1c(=O)cnc2ccccc21)Nc1ccccc1N1CCOCC1 | -2 | -2 | 1 | -3 | -5 | 3 | . | . | .
CN(C)c1ccc(/C=C(\C#N)C(=O)OCC(=O)N(C)C2CCS(=O)(=O)C2)cc1 (stereo not given) | 16* | 78* | -8 | . | 22 | 42* | 61* | -5 | 56* | IDE inh confirm=13;HEK293 tox=4;HNF4A confirm=75*
O=C1OC(c2ccccc2)=CC1=Cc1ccccc1O | . | 11 | . | . | 0 | -1 | . | . | .
Cc1nnsc1C(=O)N/N=C/c1ccc2ccccc2c1O | 90* | . | -73 | 110* | 68* | 67* | . | . | . | IDE inh confirm=114*;HEK293 tox=113*;CSN5 deneddyl=36;MMP-2 counter-2=-34*;Thrombin counter=77*
Cc1ccc(O)c(/C=N/NC(=O)c2[nH]ncc2Br)c1 | -3 | -6 | 2 | -1 | 1 | -1 | . | . | .
N=C1/C(=C\c2ccc(SCc3ccco3)o2)C(=O)N=C2SC=NN12 | 25* | 12 | -31 | 10 | 105* | 17 | . | . | . | IDE inh confirm=13;HEK293 tox=8;CSN5 deneddyl=60*;MMP-2 counter-2=3;Thrombin counter=26*
Cn1cnnc1SCC(=O)Nc1ccc2nc(SCc3cccc4ccccc34)sc2c1 | 6 | 1 | -12 | -1 | 5 | 0 | . | . | .
O=c1oc2c(CN3CCOCC3)c(O)ccc2c2c1CCC2 | 2 | -7 | -2 | 2 | 3 | 2 | . | . | .
CC1(C)Cc2c(C#N)c(SCCC#N)nc(N3CCOCC3)c2CS1 | 5 | 67* | -1 | -1 | 0 | -5 | 3 | -19 | -2
COc1ccc(/C=N/Nc2cc(C)nc3ccccc23)cc1 | 2 | -10 | 2 | 3 | 4 | 1 | . | . | .
CN1CCc2c(sc(N)c2C(=O)O)C1 | 3 | -1 | -1 | -15 | -3 | -3 | . | . | .
